# Assay outcomes: PubChem, several laboratories
# HTR2A ag = mouse HTR2A agonism via beta-arrestin recruitment; P35363; CHO-K1 mHTR2A beta-arrestin complementation, luminescence; percent of 30 µM serotonin response; activation, % at 7.6 µM; hit rate 0.66% among 360,000; AID 624169;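 active = activation above a run cutoff, the mean activation of all tested compounds plus 3 SD, cut at about 14% in these data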
# TAAR1 antagonist = antagonists of human TAAR1; AID 624466; hit rate 1.5% among 360,000; CHO RD-HGA16 TAAR1, Fluo-8 calcium fluorescence, antagonist; inhibition, % at 3 µM; Q96RJ0;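 active = inhibition above a per-plate cutoff, the mean inhibition of test compounds on that plate plus 3 SD, cut at about 49% in these data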
# Target sequence (Q96RJ0 whole entry, looked up): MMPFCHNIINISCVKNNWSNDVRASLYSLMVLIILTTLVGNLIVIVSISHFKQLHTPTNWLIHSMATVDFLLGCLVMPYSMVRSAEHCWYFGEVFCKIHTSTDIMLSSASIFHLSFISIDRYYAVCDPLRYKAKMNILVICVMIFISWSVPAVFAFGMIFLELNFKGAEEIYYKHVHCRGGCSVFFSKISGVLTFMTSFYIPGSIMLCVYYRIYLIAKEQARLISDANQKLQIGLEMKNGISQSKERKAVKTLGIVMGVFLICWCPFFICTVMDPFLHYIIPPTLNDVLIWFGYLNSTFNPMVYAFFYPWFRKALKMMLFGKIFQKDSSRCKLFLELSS
#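 Assay system: CHO-derived RD-HGA16 cells stably expressing human TAAR1 plus Gα16. Timing: 140 s kinetic read after compound, 140 s after agonist. Technique: kinetic Fluo-8 calcium fluorescence measurement. Measure: % inhibition of agonist calcium response.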
# TAAR1 ag = agonists of human TAAR1; CHO RD-HGA16 TAAR1, Fluo-8 calcium fluorescence; vehicle wells 0%, saturating PEA agonist 100%; AID 624467; hit rate 0.99% among 360,000; Q96RJ0; activation, % at 3 µM;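 active = activation above the mean activation of all test compounds in the run plus 3 SD, cut at about 38% in these data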
#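 System: CHO RD-HGA16 cells carrying human TAAR1 plus Gα16; Incubation: 17-24 h seeding, 75 min 37 °C dye, 30 min RT; Measured by: Fluo-8 fluorescence, 5 s baseline then 140 s kinetic read; Control set: DMSO and PEA EC100; Replication: single well for each compound.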
# B2AR ag = agonists of human beta-2 adrenergic receptor inducing internalization; Am2.2-beta2AR cells, FAP receptor internalization, flow cytometry; response, % (no concentration beside the values); hit rate 0.43% among 340,000;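 active = response above a set limit, near 3 SD of response in nonfluorescent compounds, cut at about 42% in these data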
# MC4R ag barr = agonists of human melanocortin 4 receptor (MC4R) beta-arrestin | hit rate 0.98% among 360,000 | AID 540308 | U2OS MC4R beta-arrestin complementation, luminescence; percent of melanotan II response, DMSO zero | activation, % at 8.9 µM;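 active = activation above a per-plate cutoff, the mean activation of sample wells on that plate plus 3 SD, cut at about 8% in these data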
# Target sequence (P32245 whole entry, looked up): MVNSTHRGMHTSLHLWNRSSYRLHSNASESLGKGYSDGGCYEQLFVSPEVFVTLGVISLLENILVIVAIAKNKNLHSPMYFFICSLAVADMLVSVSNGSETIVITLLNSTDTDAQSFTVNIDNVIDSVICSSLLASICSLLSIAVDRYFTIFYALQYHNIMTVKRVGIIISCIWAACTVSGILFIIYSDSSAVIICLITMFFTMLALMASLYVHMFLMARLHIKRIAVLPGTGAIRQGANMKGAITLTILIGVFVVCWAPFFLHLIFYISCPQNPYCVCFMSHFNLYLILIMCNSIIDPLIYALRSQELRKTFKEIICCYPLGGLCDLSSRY
# MC4R antagonist = human MC4R antagonism in cAMP assay; MC4R-expressing cells, MTII-stimulated cAMP, LANCE TR-FRET; inhibition, % at 6.5 µM; hit rate 0.48% among 360,000; AID 540295;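 active = inhibition above its plate's cutoff, the mean of tested wells on that plate plus 3 SD, cut at about 29% in these data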
#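 material = U2OS cells stably expressing human melanocortin 4 receptor (MC4R) | also added = Melanotan II challenge | dosing = single nominal compound dose of 6.5 µM | detection = TR-FRET with Eu-cAMP and labeled anti-cAMP, 671 nm | replication = singlicate | timing = compound 30 min, challenge 1 h, detection 1 h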
# nonsel antag count = nonselective antagonist in TAAR1 antagonist counter-screen | shares compounds with TAAR1 antagonist | counterscreen cell line, calcium fluorescence, antagonist mode | inhibition, % at 3 µM | hit rate 77% among 2,400; in the data active = inhibition above about 22%;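 note: CHO-Ga16 host cells stimulated with ATP at an EC80 level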
# TAAR1 ant conf = human TAAR1 antagonism, confirmed | shares compounds with TAAR1 antagonist | TAAR1-expressing cells, fluorescence antagonist read-out | inhibition, % at 3 µM | hit rate 40% among 2,400; in the data active = inhibition above about 49%;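 note: CHO-Ga16 host cells challenged with agonist PEA near its EC80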
# Ga16 nonsel ag = nonselective Ga16 agonist in TAAR1 antagonist counter-screen; hit rate 18% among 2,400; Ga16-expressing cells, calcium fluorescence, agonist counterscreen; shares compounds with TAAR1 antagonist; activation, % at 3 µM; in the data active = activation above about 12%
# TAAR1 ag counter = counter-screen for human TAAR1 antagonists: TAAR1 agonists; hit rate 2% among 2,400; AID 651955; hTAAR1 cell line, fluorescence activation, agonist mode; shares compounds with TAAR1 antagonist; activation, % at 3 µM; in the data active = activation above about 37%;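 note: CHO cells stably expressing TAAR1 with calcium dye readout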
# A number is an active result; 0 = inactive; - = not tested or not shown. A selection: hits, their analogues and other compounds. The true share with any hit is near 4.3%.
SMILES,HTR2A ag,TAAR1 antagonist,TAAR1 ag,B2AR ag,MC4R ag barr,MC4R antagonist,nonsel antag count,TAAR1 ant conf,Ga16 nonsel ag,TAAR1 ag counter
O=C(Nc1ccc(N2CCOCC2)c(Cl)c1)c1ccc(F)cc1,0,63,0,0,0,0,0,0,0,0
O=C(N/N=C/c1c[nH]c2ccc(Br)cc12)c1ccn(Cc2ccc(Cl)cc2)n1,0,62,0,0,0,0,24,0,0,0
CC(=O)Nc1ccc(C(=O)Nc2cccc(S(=O)(=O)N(C)c3ccccc3)c2)cc1,0,52,0,0,0,0,33,0,0,0
CCN=c1sc(C(=O)NCCc2ccccc2)cc(=O)n1CC,0,55,0,0,0,0,31,53,0,0
COc1ccc(CCNc2oc(COc3ccccc3Cl)nc2C#N)cc1OC,0,64,0,0,0,0,39,55,0,0
Cc1nn(-c2ccccc2)c(N2CCCC2)c1/C=N/NC(=O)c1cc2ccccc2cc1O,0,50.9,0,0,0,0,44.0,49.8,11.9,0
COc1ccc(-c2csc(NC(=O)C3COc4ccccc4O3)n2)cc1OC (configuration not stated),0,61.8,0,0,0,0,29.3,0,0,0
CN(C)S(=O)(=O)n1cc(/C=C(\NC(=O)c2ccccc2Cl)C(=O)NCCCn2ccnc2)c2ccccc21,0,55,0,0,0,0,0,0,0,0
COc1ccc(NC(=O)Cc2csc(NC(=O)Nc3ccccc3OC)n2)c(OC)c1,0,69,0,0,0,0,0,0,0,0
CC1CCCCC12NC(=O)N(CC(=O)OCC(=O)Nc1ccc(F)cc1[N+](=O)[O-])C2=O (configuration not stated),0,76,0,0,0,0,32,53,0,0
CC(=O)c1ccccc1OCc1ccc(S(=O)(=O)Cc2ccccc2)cc1,0,74,0,0,0,0,30,0,0,0
O=C(COC(=O)c1cc(=O)[nH]c(=O)[nH]1)Nc1cccc(Cl)c1,0,0,0,0,0,0,-,-,-,-
CC(C)Oc1ccc(CCc2n[nH]c(=S)n2-c2ccccc2)cc1,0,0,0,0,0,0,-,-,-,-
O=C1c2ccccc2C(c2nc3ccccc3[nH]2)N1Cc1ccco1 (configuration not stated),0,0,0,-,-,-,-,-,-,-
C[C@@H]1C(c2cccc(Cl)c2)=NN(c2ccc(Br)cc2)[C@H]1C(=O)N1CCOC1=O,0,-,-,0,0,0,-,-,-,-
O=C(Cc1ccc(F)cc1)Nc1nc(-c2ccc(F)c(F)c2)cs1,0,73.6,0,0,0,0,34.2,0,0,0
CCN(CC)S(=O)(=O)c1ccc(Nc2nc3ccccc3n3nnnc23)cc1,0,49,0,0,0,0,23,0,0,0
COc1ccccc1/C=C/C(=O)Nc1cccc(S(=O)(=O)N2CCOCC2)c1,0,58.7,0,0,0,0,23.9,0,0,0
O=C(O)c1ccc(N/N=C/C2=C(N3CCOCC3)C(=C\c3ccccc3)/CC2)cc1,0,82,0,0,0,29,51,65,0,0
COC(=O)c1nccnc1N,0,103,0,0,0,0,0,0,0,0
CCOC(=O)C1C(=O)C=C(c2ccc(C)cc2)CC1c1ccc([N+](=O)[O-])cc1 (configuration not stated),0,0,0,0,0,0,-,-,-,-
Cc1nn(-c2ccccc2)c(N2CCCC2)c1/C=N/NC(=O)c1cc(-c2ccccc2)nc2ccccc12,0,0,0,0,0,0,-,-,-,-
Cc1ccc2c(c1)C(=O)C(=O)N2Cc1ccc(Br)cc1,0,82.0,0,0,0,0,0,0,0,0
Cc1ccc(C(=O)NNc2c3ccccc3nc3ccccc23)cc1,0,0,0,0,0,0,-,-,-,-
CCOC(=O)N(C)[C@H]1C[C@H]2c3cc(-c4ccccc4C)ccc3CCN2C[C@H]1[C@H](C)O,-,0,0,-,-,-,-,-,-,-
SMILES,HTR2A ag,TAAR1 antagonist,TAAR1 ag,B2AR ag,MC4R ag barr,MC4R antagonist,nonsel antag count,TAAR1 ant conf,Ga16 nonsel ag,TAAR1 ag counter
CCOC(=O)c1ccc(Nc2cc(C)nc(-c3ccccc3O)n2)cc1,0,53,0,0,0,0,26,0,0,0
CCOc1ccc(-c2csc(NC(=O)c3cccc(N4C(=O)CCC4=O)c3)n2)cc1,0,68.1,0,0,0,0,31.7,0,12.1,0
O=c1n(Cc2ccc(Cl)cc2)c2sc3c(c2c2ncnn12)CCCC3,0,66,0,0,0,0,0,0,0,0
CCN(c1ccccc1)S(=O)(=O)c1ccc(OC)c(NC(=O)Cc2ccccc2OC)c1,0,0,0,0,0,0,-,-,-,-
CNc1nc(Oc2ccc3sc(C)nc3c2)c2sccc2n1,0,0,0,-,0,0,-,-,-,-
COc1ccc(C2CC(=O)C(c3ccccc3OC)=CN2Cc2ccccc2)cc1 (configuration not stated),-,56.3,0,-,-,-,0,0,0,0
CN(C)C(=O)CCc1ccc2c3c([nH]c2c1)[C@]1(C)[C@@H](C(=O)N2CCOCC2)C[C@H](CC(=O)NCCCn2ccnc2)C(=O)N1CC3,0,0,0,0,0,0,-,-,-,-
O=C(COC(=O)COc1ccc(Cl)cc1Br)NC1CCCC1,0,0,0,-,0,0,-,-,-,-
O=C(NCc1ccccc1)C1=C[C@@H](c2ccccc2)C[C@@H](OCc2ccc(CO)cc2)O1,0,0,0,0,0,0,-,-,-,-
Cc1sc2nc(CN3CCC(C)CC3)nc(Cl)c2c1C,-,0,0,-,-,-,-,-,-,-
O=C(Cc1ccccc1)N1O[C@H]2C=C[C@@H]1C2,-,0,0,-,-,-,-,-,-,-
CC(C)(C)c1ccc(S(=O)(=O)NCC2CCN(C(=O)C(=O)c3cccs3)CC2)cc1,-,0,0,-,-,-,-,-,-,-
